Source: article PMC3026963 (The Biochemical journal, 2010)
Entries after “also recorded” stand apart in the source; their conditions may differ.

Target: CK2α catalytic subunit (Homo sapiens, UniProt P68400)
Assay: In vitro phosphorylation assay of CK2α with peptide substrate RRRADDSDDDDD
Type: biochemical
Conditions: substrate RRRADDSDDDDD
Outline: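 Activity is expressed as % of no-peptide control, as the mean of at least three independent experiments. Full-length murine NBD1ΔF508 (389–673) tests were run at 350 μM ATP.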

Sequence of CK2α catalytic subunit (P68400 whole entry): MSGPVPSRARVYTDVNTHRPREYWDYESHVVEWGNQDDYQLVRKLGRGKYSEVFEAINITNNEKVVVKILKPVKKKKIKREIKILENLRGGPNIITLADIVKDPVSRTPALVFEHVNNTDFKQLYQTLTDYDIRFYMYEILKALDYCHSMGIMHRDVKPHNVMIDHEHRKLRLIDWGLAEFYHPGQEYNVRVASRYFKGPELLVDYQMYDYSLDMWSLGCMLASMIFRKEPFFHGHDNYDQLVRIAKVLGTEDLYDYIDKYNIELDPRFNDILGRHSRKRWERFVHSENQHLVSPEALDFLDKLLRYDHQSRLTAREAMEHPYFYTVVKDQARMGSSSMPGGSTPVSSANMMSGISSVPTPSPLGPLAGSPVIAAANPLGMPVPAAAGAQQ

onset of stimulation of CK2α catalytic activity (β-peptide alone) [µM]	Substance	inhibitory efficacy on CK2α (in words) (compared with the parent peptide)
–	CFTRΔI507 peptide: CFTR(500–518) peptide with Ile^507 deleted (GTIKENIFGVSYDEYRYR)	loss in inhibitory efficacy; also recorded: unable to exert the same efficacy of the CFTRΔF508 peptide
50	β-peptide: peptide reproducing the C-terminal segment of the CK2 β-subunit encompassing residues 182–203 (QFVPRLYGFKIHPMAYQLQLQA; UniProt P67870 182-203, looked up, fragment) [reference compound]	–
